Values belong to the compound of their own block, whether it stands above or below them.
What was measured:
Mus musculus [1] = test: Toxicity in Balb/C mouse allografted with mouse 4T1 cells assessed as body weight loss at 5 mg/kg, iv administered every 3 days for 21 days measured 2 times for every week during dosing; type: organism-based; settings: in vivo
Procedure, shortened: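 Female Balb/c mice received 1×10^6 4T1 cells into the second mammary fat pad. At about 100 mm3 tumor volume they were split into groups of five. Doses were given iv by tail vein in 200 µL every three days for 21 days, with a PBS diluent control. Body weight and tumor size were measured twice weekly, and the experiment was repeated twice.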

4T1 [2] = test: Antitumor activity against mouse 4T1 cells allografted in Balb/C mouse assessed as tumor growth inhibition at 5 mg/kg, iv administered every 3 days for 21 days measured 2 times for every week during dosing relative to control; type: functional; settings: 4T1, iv, read-out: TGI
Procedure, shortened: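 4T1 cells were grown in RPMI-1640 with 10% FBS, pyruvate and NEAA at 37 °C and 5% CO2. Female Balb/C mice received 1×10^6 cells into the second mammary fat pad. At about 100 mm3, mice were grouped five per group and dosed by tail vein in 200 µL (PBS diluent) every three days for 21 days. Tumor volume (L×B²/2, caliper) and body weight were taken twice weekly. The experiment was repeated twice.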

Mus musculus [3] = test: Toxicity in Balb/C mouse allografted with mouse 4T1 cells assessed as mortality at 5 mg/kg, iv administered every 3 days for 21 days; type: organism-based; settings: in vivo
[4] = biological target: Insulin receptor-related protein (Homo sapiens) (UniProt P14616); test: Inhibition of IRR (unknown origin) at 100 nM relative to control
[5] = biological target: Aurora kinase A (Homo sapiens) (UniProt O14965); test: Inhibition of aurora A (unknown origin) at 500 nM relative to control
[6] = Selectivity ratio of IC50 for HEK cells to IC50 for human MCF7 cells
[7] = Plasma concentration in BALB/c mouse at 2.5 mg/kg, iv at 1 hr by LC/MS-MS analysis; type: ADME, organism-based
[8] = Plasma concentration in BALB/c mouse at 2.5 mg/kg, iv at […] by LC/MS-MS analysis; type: ADME, organism-based
[9] = biological target: Tyrosine-protein kinase CSK (Homo sapiens) (UniProt P41240); test: Inhibition of CSK (unknown origin) at 100 nM relative to control
[10] = biological target: Tyrosine-protein kinase Lck (Homo sapiens) (UniProt P06239); test: Inhibition of LCK (unknown origin) at 100 nM relative to control
MCF7 = test: Antiproliferative activity against human MCF7 cells
[11] = biological target: Serine/threonine-protein kinase 26 (Homo sapiens) (UniProt Q9P289); test: Inhibition of MST4 (unknown origin) at 500 nM relative to control
[12] = biological target: Protein-tyrosine kinase 6 (Homo sapiens) (UniProt Q13882); test: Inhibition of BRK (unknown origin) at 500 nM relative to control
[13] = biological target: Protein-tyrosine kinase 6 (Homo sapiens) (UniProt Q13882); test: Inhibition of BRK (unknown origin) at 100 nM relative to control
[14] = biological target: Glycogen synthase kinase-3 beta (Homo sapiens) (UniProt P49841); test: Inhibition of GSK3b (unknown origin) at 500 nM relative to control
[15] = Plasma concentration in BALB/c mouse at 2.5 mg/kg, iv at 0.5 hrs by LC/MS-MS analysis; type: ADME, organism-based
MDA-MB-468 = test: Antiproliferative activity against human MDA-MB-468 cells
[16] = biological target: Ribosomal protein S6 kinase beta-1 (Homo sapiens) (UniProt P23443); test: Inhibition of S6K1 (unknown origin) at 100 nM relative to control
[17] = biological target: Mitogen-activated protein kinase 10 (Homo sapiens) (UniProt P53779); test: Inhibition of JNK3 (unknown origin) at 500 nM relative to control
[18] = biological target: Tyrosine-protein kinase JAK3 (Homo sapiens) (UniProt P52333); test: Inhibition of JAK3 (unknown origin) at 500 nM relative to control
[19] = biological target: Serine/threonine-protein kinase PLK1 (Homo sapiens) (UniProt P53350); test: Inhibition of PLK1 (unknown origin) at 100 nM relative to control
SH-SY5Y = test: Antiproliferative activity against human SH-SY5Y cells after 24 hrs by MTT assay; type: functional, cell-based
[20] = biological target: Phosphatidylinositol 4,5-bisphosphate 3-kinase catalytic subunit alpha isoform (Homo sapiens) (UniProt P42336); test: Inhibition of PI3Kalpha (unknown origin) at 500 nM relative to control
MDA-MB-231 = test: Antiproliferative activity against human MDA-MB-231 cells
[21] = biological target: Serine/threonine-protein kinase Sgk1 (Homo sapiens) (UniProt O00141); test: Inhibition of SGK (unknown origin) at 100 nM relative to control
[22] = biological target: Serine/threonine-protein kinase Chk1 (Homo sapiens) (UniProt O14757); test: Inhibition of CHK1 (unknown origin) at 100 nM relative to control
[23] = biological target: Aurora kinase A (Homo sapiens) (UniProt O14965); test: Inhibition of aurora A (unknown origin) at 100 nM relative to control
BT-549 = test: Antiproliferative activity against human BT549 cells
T47D = test: Antiproliferative activity against human T47D cells after 72 hrs by SRB assay
[24] = biological target: Serine/threonine-protein kinase 26 (Homo sapiens) (UniProt Q9P289); test: Inhibition of MST4 (unknown origin) at 100 nM relative to control
[25] = biological target: Tyrosine-protein kinase CSK (Homo sapiens) (UniProt P41240); test: Inhibition of CSK (unknown origin) at 500 nM relative to control
[26] = biological target: Mitogen-activated protein kinase 10 (Homo sapiens) (UniProt P53779); test: Inhibition of JNK3 (unknown origin) at 100 nM relative to control
[27] = biological target: Phosphatidylinositol 4,5-bisphosphate 3-kinase catalytic subunit alpha isoform (Homo sapiens) (UniProt P42336); test: Inhibition of PI3Kalpha (unknown origin) at 100 nM relative to control
[28] = biological target: Tyrosine-protein kinase JAK3 (Homo sapiens) (UniProt P52333); test: Inhibition of JAK3 (unknown origin) at 100 nM relative to control
[29] = Plasma concentration in BALB/c mouse at 2.5 mg/kg, iv at 0.25 hrs by LC/MS-MS analysis; type: ADME, organism-based
[30] = biological target: Inhibitor of nuclear factor kappa-B kinase subunit beta (Homo sapiens) (UniProt O14920); test: Inhibition of IKKbeta (unknown origin) at 500 nM relative to control
[31] = Antiproliferative activity against HEK cells; settings: Homo sapiens, HEK293
[32] = biological target: Vascular endothelial growth factor receptor 1 (Homo sapiens) (UniProt P17948); test: Inhibition of VEGFR1 (unknown origin) at 500 nM relative to control
[33] = biological target: Serine/threonine-protein kinase Chk1 (Homo sapiens) (UniProt O14757); test: Inhibition of CHK1 (unknown origin) at 500 nM relative to control
[34] = biological target: Dual specificity tyrosine-phosphorylation-regulated kinase 1A (Homo sapiens) (UniProt Q13627); settings: at 500 nM
[35] = biological target: Serine/threonine-protein kinase Sgk1 (Homo sapiens) (UniProt O00141); test: Inhibition of SGK (unknown origin) at 500 nM relative to control
[36] = biological target: Serine/threonine-protein kinase Nek6 (Homo sapiens) (UniProt Q9HC98); test: Inhibition of NEK6 (unknown origin) at 100 nM relative to control
[37] = biological target: Vascular endothelial growth factor receptor 1 (Homo sapiens) (UniProt P17948); test: Inhibition of VEGFR1 (unknown origin) at 100 nM relative to control
[38] = biological target: Ribosomal protein S6 kinase beta-1 (Homo sapiens) (UniProt P23443); test: Inhibition of S6K1 (unknown origin) at 500 nM relative to control
4T1 [39] = test: Antitumor activity against mouse 4T1 cells allografted in Balb/C mouse assessed as tumor growth inhibition at 15 mg/kg, iv administered every 3 days for 21 days measured 2 times for every week during dosing relative to control; type: functional; settings: 4T1, iv, read-out: TGI
[40] = biological target: Dual specificity tyrosine-phosphorylation-regulated kinase 1A (Homo sapiens) (UniProt Q13627); settings: at 100 nM
[41] = biological target: Tyrosine-protein kinase Lck (Homo sapiens) (UniProt P06239); test: Inhibition of LCK (unknown origin) at 500 nM relative to control
[42] = biological target: Glycogen synthase kinase-3 beta (Homo sapiens) (UniProt P49841); test: Inhibition of GSK3b (unknown origin) at 100 nM relative to control
[43] = biological target: Serine/threonine-protein kinase PLK1 (Homo sapiens) (UniProt P53350); test: Inhibition of PLK1 (unknown origin) at 500 nM relative to control
[44] = biological target: Serine/threonine-protein kinase Nek6 (Homo sapiens) (UniProt Q9HC98); test: Inhibition of NEK6 (unknown origin) at 500 nM relative to control
4T1 [45] = test: Antiproliferative activity against mouse 4T1 cells after 24 hrs by MTT assay; settings: 4T1, 24 h
HCT-116 = test: Antiproliferative activity against human HCT116 cells after 72 hrs by SRB assay; settings: HCT-116, 72 h
[46] = biological target: Insulin receptor-related protein (Homo sapiens) (UniProt P14616); test: Inhibition of IRR (unknown origin) at 500 nM relative to control
[47] = biological target: Inhibitor of nuclear factor kappa-B kinase subunit beta (Homo sapiens) (UniProt O14920); test: Inhibition of IKKbeta (unknown origin) at 100 nM relative to control

Sequence of Ribosomal protein S6 kinase beta-1 (Homo sapiens) (P23443 whole entry, looked up): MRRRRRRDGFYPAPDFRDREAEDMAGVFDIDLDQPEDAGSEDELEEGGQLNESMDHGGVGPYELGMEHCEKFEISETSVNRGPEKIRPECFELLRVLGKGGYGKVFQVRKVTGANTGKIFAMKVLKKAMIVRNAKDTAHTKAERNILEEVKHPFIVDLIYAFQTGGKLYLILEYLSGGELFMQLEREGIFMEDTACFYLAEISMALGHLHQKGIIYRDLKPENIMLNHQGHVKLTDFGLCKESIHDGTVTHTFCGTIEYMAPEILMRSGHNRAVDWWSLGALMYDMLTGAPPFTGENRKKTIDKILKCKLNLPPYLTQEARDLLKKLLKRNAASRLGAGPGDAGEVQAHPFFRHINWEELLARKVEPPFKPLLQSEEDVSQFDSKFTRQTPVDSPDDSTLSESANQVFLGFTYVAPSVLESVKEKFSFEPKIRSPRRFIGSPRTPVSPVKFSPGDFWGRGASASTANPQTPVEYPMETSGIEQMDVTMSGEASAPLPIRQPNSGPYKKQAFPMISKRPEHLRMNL
Sequence of Inhibitor of nuclear factor kappa-B kinase subunit beta (Homo sapiens) (O14920 whole entry): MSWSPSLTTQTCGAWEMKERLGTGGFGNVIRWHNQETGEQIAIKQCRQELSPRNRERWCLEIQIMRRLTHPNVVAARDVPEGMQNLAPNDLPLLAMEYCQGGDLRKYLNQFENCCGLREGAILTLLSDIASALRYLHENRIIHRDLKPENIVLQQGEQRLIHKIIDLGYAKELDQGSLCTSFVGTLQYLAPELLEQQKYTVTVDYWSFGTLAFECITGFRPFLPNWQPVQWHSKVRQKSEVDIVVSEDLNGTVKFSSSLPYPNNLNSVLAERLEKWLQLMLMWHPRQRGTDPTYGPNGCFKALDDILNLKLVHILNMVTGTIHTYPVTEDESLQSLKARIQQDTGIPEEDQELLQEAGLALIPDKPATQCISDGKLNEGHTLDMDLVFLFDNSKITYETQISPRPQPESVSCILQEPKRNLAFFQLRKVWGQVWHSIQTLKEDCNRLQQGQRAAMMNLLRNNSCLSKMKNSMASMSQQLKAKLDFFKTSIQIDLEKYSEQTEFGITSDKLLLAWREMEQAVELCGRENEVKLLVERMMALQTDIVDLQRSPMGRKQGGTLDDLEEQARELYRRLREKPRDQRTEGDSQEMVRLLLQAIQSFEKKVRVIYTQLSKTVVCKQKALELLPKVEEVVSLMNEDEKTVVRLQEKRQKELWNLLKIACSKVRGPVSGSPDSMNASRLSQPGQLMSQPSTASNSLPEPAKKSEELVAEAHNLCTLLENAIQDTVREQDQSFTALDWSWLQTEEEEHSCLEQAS
Sequence of Aurora kinase A (Homo sapiens) (O14965 whole entry): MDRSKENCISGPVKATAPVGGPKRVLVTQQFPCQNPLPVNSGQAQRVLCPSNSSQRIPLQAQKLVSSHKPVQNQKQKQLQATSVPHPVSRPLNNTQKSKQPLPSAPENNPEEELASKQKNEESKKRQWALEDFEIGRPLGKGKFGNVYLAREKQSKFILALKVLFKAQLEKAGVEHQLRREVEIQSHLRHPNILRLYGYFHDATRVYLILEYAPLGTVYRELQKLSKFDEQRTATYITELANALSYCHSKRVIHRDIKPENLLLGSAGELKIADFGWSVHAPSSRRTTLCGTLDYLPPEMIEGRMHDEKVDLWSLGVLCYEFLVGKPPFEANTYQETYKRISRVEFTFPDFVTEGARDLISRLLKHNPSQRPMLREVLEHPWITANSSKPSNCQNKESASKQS
Sequence of Insulin receptor-related protein (Homo sapiens) (P14616 27-742 limits assumed): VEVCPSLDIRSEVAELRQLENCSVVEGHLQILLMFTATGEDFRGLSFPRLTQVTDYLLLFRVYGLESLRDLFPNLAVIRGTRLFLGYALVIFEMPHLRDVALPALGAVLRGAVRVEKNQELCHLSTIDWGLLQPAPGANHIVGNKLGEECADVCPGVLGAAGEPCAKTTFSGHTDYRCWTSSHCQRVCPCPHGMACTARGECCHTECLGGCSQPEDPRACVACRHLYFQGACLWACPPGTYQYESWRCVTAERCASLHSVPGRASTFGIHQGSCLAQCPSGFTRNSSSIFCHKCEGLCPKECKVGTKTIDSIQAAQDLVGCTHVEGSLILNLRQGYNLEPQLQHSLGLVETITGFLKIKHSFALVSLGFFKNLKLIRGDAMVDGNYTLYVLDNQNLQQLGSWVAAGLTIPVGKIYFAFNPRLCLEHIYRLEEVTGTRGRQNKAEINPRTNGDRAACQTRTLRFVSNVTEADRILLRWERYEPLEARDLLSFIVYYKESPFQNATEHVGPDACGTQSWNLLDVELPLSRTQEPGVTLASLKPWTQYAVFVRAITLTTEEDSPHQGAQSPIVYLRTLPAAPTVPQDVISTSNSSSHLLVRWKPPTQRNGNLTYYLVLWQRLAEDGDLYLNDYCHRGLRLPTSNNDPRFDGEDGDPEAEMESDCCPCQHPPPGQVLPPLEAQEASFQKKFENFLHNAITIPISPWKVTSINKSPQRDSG
Sequence of Insulin receptor-related protein (Homo sapiens) (P14616 747-1297 limits assumed): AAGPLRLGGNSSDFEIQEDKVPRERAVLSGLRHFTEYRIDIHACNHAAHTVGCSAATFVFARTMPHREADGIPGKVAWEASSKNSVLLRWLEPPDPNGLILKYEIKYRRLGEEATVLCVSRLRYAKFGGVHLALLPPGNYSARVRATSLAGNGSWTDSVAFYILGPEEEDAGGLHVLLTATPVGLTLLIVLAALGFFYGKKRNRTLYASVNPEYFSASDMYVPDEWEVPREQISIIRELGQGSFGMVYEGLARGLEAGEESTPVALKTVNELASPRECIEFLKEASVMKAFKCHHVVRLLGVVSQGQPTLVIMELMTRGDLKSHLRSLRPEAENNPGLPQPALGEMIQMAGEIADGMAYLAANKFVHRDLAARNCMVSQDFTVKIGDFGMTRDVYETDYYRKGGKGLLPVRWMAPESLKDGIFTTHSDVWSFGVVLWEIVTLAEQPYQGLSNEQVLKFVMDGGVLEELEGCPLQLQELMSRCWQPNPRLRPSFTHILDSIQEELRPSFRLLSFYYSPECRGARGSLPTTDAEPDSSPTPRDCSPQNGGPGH
Sequence of Glycogen synthase kinase-3 beta (Homo sapiens) (P49841 whole entry, looked up): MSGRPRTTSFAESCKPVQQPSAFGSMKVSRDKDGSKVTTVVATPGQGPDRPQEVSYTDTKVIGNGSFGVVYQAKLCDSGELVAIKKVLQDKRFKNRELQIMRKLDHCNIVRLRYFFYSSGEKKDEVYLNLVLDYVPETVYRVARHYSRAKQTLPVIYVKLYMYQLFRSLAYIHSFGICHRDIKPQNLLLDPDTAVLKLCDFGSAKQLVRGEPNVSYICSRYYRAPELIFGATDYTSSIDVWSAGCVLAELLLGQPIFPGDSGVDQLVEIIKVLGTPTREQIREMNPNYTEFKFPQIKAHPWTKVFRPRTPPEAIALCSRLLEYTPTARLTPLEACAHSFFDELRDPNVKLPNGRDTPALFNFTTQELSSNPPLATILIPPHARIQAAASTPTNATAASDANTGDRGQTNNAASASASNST
Sequence of Serine/threonine-protein kinase 26 (Homo sapiens) (Q9P289 2-416 limits assumed): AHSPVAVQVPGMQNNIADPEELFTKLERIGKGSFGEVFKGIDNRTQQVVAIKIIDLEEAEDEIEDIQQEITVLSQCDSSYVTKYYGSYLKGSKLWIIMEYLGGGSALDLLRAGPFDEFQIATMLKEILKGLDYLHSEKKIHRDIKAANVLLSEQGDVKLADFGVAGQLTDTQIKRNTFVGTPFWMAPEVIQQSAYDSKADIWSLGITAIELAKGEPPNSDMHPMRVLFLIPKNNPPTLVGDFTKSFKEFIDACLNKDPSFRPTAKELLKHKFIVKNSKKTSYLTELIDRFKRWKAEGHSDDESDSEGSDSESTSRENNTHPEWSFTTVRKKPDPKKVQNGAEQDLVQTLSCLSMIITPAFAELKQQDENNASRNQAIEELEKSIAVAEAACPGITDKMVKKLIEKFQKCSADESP
Sequence of Serine/threonine-protein kinase PLK1 (Homo sapiens) (P53350 whole entry): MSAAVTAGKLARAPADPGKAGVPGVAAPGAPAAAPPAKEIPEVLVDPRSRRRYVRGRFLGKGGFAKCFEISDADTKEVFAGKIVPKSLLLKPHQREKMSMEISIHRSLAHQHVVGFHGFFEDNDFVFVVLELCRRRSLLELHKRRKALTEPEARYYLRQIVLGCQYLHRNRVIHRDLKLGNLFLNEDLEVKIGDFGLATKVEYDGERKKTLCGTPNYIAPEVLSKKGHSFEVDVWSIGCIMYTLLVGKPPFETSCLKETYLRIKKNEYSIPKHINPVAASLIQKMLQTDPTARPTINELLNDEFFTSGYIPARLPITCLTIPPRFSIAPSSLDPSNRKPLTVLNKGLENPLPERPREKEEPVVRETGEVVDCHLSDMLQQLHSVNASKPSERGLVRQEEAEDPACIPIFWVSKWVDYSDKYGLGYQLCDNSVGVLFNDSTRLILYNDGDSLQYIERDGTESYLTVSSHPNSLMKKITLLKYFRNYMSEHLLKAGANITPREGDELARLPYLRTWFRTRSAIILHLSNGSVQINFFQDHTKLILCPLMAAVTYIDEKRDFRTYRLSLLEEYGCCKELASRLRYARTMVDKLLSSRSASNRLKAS
Sequence of Serine/threonine-protein kinase Chk1 (Homo sapiens) (O14757 whole entry): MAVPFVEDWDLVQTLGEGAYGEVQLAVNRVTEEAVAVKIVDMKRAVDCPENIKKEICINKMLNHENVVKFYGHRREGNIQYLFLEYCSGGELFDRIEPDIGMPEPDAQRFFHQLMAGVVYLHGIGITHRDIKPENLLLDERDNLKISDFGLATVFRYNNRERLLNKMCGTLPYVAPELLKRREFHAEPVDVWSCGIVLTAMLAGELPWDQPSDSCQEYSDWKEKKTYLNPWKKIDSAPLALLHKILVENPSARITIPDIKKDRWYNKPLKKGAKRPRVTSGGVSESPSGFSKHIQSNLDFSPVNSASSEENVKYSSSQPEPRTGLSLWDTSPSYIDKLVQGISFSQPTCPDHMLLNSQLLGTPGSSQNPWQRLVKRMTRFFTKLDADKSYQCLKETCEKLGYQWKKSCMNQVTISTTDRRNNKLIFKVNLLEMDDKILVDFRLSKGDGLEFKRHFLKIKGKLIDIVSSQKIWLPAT

SMILES: COc1cccc2c1C(=O)c1c(O)c3c(c(O)c1C2=O)C[C@@](O)(C(=O)CO)C[C@@H]3O[C@H]1C[C@H](N)[C@H](O)[C@H](C)O1 [DOXORUBICIN]
- Activity (Mus musculus [1]): Toxic
- inhibition in vivo at 5 mg/kg (4T1 [2]): 97.3%
- Activity (Mus musculus [3]): Non-Toxic

- inhibition [4]: 6.9%
- inhibition [5]: 9.5%
- concentration at 1 h [7]: 35.3 ng/mL
- concentration at […] [8]: 313 ng/mL
- inhibition [9]: 6.9%
- inhibition [10]: 7.3%
- IC50 (MCF7): 200 nM
- inhibition [11]: 11.4%
- inhibition [12]: 9.5%
- inhibition [13]: 10.6%
- inhibition [14]: 13.7%
- concentration at 0.5 h [15]: 54.9 ng/mL
- IC50 (MDA-MB-468): 160 nM
- inhibition [16]: 84.5%
- inhibition [17]: -2.6%
- inhibition [18]: 14.6%
- inhibition [19]: -1.7%
- IC50 (SH-SY5Y): 120 nM
- inhibition [20]: 21.1%
- IC50 (MDA-MB-231): 200 nM
- inhibition [21]: 29.3%
- inhibition [22]: 13.4%
- inhibition [23]: 10.6%
- IC50 (BT-549): 130 nM
- IC50 (T47D): 200 nM
- inhibition [24]: 6.7%
- inhibition [25]: -4.6%
- inhibition [26]: -7.9%
- inhibition [27]: 11.5%
- inhibition [28]: 31.9%
- concentration at 0.25 h [29]: 141 ng/mL
- inhibition [30]: 43.8%
- inhibition [32]: 3.1%
- inhibition [33]: 13.7%
- inhibition [34]: 98.3%
- inhibition [35]: 38.1%
- inhibition [36]: 4.1%
- inhibition [37]: 0.9%
- inhibition [38]: 91.7%
- inhibition [40]: 96%
- inhibition [41]: 8.3%
- inhibition [42]: 13.4%
- inhibition [43]: 14.6%
- inhibition [44]: 20.1%
- IC50 (4T1 [45]): 650 nM
- IC50 (HCT-116): 100 nM
- inhibition [46]: -4.6%
- inhibition [47]: 37.2%
SMILES: COc1ccnc2[nH]cc(-c3ccnc(N)n3)c12 [MERIOLIN 3]
- Ratio IC50 [6]: 0.94
- IC50 [31]: 188 nM
- inhibition in vivo at 15 mg/kg (4T1 [39]): 95%

— ChEMBL document CHEMBL4028900, “Design of Novel 3-Pyrimidinylazaindole CDK2/9 Inhibitors with Potent In Vitro and In Vivo Antitumor Efficacy in a Triple-Negative Breast Cancer Model” (J Med Chem, 2017)
